Tn7 DDE FP: inhibitors of Tn7 peptide binding to fibrin DD(E), primary screen, biochemical, fluorescence polarization, human fibrin, Tn7 probe | Fibrinogen beta chain (Homo sapiens), P02675 | FP displacement of FITC-Tn7 peptide from fibrin DD(E); 0% = median of compound wells per plate | inhibition, % at 8.3 µM | 370,000 tested, 0.13% active;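 active = inhibition above the mean of compounds falling within the control limits plus 3 SD of them, cut at about 14% in these data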;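 note: 0% = plate median of compound wells and 100% = 10 µM Aha-Tn7 peptide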
Target sequence (P02675 whole entry, looked up): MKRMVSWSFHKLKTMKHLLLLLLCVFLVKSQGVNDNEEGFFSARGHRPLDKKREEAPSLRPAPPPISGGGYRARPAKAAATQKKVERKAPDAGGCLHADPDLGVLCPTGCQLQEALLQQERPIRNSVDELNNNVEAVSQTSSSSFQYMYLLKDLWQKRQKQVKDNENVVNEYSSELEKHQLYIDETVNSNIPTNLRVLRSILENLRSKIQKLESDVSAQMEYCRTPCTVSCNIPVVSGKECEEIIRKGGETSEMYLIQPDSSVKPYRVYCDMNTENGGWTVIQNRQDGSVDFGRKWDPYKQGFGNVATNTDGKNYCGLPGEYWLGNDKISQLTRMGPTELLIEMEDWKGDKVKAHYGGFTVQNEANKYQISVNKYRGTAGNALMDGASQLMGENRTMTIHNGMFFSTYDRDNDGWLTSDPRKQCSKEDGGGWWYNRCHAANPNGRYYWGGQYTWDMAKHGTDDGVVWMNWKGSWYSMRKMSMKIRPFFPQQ
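Test system – human fibrin DD(E) · Times – 10 min preincubation, 3 h with tracer, room temperature · Detection – fluorescence polarization of the labelled Tn7 tracer · Measure – percent inhibition normalized to high-control wells · Benchmarks – high control wells with 10 µM unlabelled Aha-Tn7 peptide (full inhibition) · Repeats – singlicate testing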
Arr AP2 block: inhibitors of beta-arrestin/AP2 binding, primary screen, biochemical, GPCR trafficking, flow cytometry | beta-arrestin 1 C-terminal peptide binding to AP2 beta2-adaptin appendage (human) | FITC-arrestin peptide / GST-AP2 beads; AP2 beta2 appendage carries R879A mutation | inhibition, % at 10 µM | 340,000 tested, 0.31% active;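 active = inhibition above a set limit, near 3 SD of compounds lacking own fluorescence, cut at about 54% in these data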;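 note: plate controls were DMSO wells for no effect and 5 µM unlabelled arrestin peptide for full effect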
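test system = AP2 appendage R879A on GSH beads | buffer or medium = PBS plus Tween 20 (0.05%) and BSA (0.1%) | incubation = 12 min plus 1 h, RT | detection = bead flow cytometry, FITC channel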
DDE Tn6 FP inh: inhibitors of Tn6 peptide binding to fibrin DD(E), primary screen, biochemical, fluorescence polarization, human fibrin, Tn6 probe. Fibrinogen beta chain (Homo sapiens), P02675. Fibrin DD(E) TRITC-Tn6 fluorescence polarization displacement. inhibition, % at 8.3 µM. 370,000 tested, 0.21% active;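 active = inhibition above a per-campaign cutoff: mean of compounds within control limits plus 3 SD, cut at about 15% in these data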;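 note: 0% = median of all compound wells on the plate and 100% = blocking peptide control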
CAL PDZ FP-1: CAL PDZ peptide-binding inhibitors, primary screen, biochemical, fluorescence polarization, Cer-tagged CAL PDZ, HTS | purified CAL PDZ, TMR-peptide fluorescence polarization, 1 h | inhibition, % at 20 µM | AID 504414, 2011 | 330,000 tested, 0.02% active;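 active = highest replicate inhibition of at least 40%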;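 note: plate controls were DMSO neutral control wells for no effect and unlabeled competitor peptide control wells for full effect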
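Material – purified CerCALP PDZ construct · Detection – FP readout, S and P plane fluorescence · Measure – percent inhibition from loss of millipolarization · Controls – unlabelled peptide for full inhibition, DMSO wells as neutral · Probe or stimulus – TMR-labelled reporter peptide T*-PRC34 bound in PDZ groove · Times – 1 h at RT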
CAL PDZ FP-2: untagged CAL PDZ binding inhibitors, primary screen, biochemical, fluorescence polarization, HTS; Golgi-associated PDZ and coiled-coil motif-containing protein (Homo sapiens), Q9HD26; purified CAL PDZ, TMR-peptide fluorescence polarization, 1 h; inhibition, % at 24.9 µM; 300,000 tested, 0.92% active; AID 602252, 2012;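 active = mean inhibition of at least 30% with at least half of replicates also reaching 30%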;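 note: 0% = DMSO neutral control and 100% = excess unlabeled competitor peptide PRC23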
The depositor's hits bear a star; . = no result given; + = active, no number. A selection: hits, their analogues and other compounds. The true share with any hit is near 1.4%.

SMILES | Tn7 DDE FP | Arr AP2 block | DDE Tn6 FP inh | CAL PDZ FP-1 | CAL PDZ FP-2
CN(Cc1nc2ccccc2c(=O)[nH]1)C(=O)c1cccc(NC(=O)c2cccs2)c1 | 0 | 7 | 5 | -1 | 66*
CCn1c(/C=C/c2ccccc2C)nc2ccccc2c1=O | 5 | -21 | 5 | 0 | 51*
Cc1ccc(-c2cc(C(=O)Nc3ccncc3)c3ccccc3n2)cc1 | 3 | -7 | 1 | -4 | 32*
Cc1ccc(CNc2ncnc3[nH]ncc23)cc1 | -11 | -4 | 6 | 5 | 62*
Cc1cc(C(=O)COC(=O)C2CCN(C(=O)c3ccc(Cl)cc3)CC2)c(C)n1CC1CCCO1 (stereo not given) | 2 | -34 | 9 | 6 | 66*
CCc1ccc(CNCCNCC(C)O)cc1 (stereo not given) | 8 | -4 | 5 | -2 | .
COc1ccc(C2CC(=O)c3c(C)nc(N4CCN(c5ccccc5)CC4)nc3C2)cc1 (stereo not given) | -7 | 1 | -8 | -1 | 38*
CCN(CC)c1ccc2c(-c3ccc(S(=O)(=O)O)cc3S(=O)(=O)[O-])c3ccc(=[N+](CC)CC)cc-3oc2c1 | . | 4 | . | 171* | +
Cc1ccc2nc(NC(=O)COC(=O)c3ccncc3)sc2c1 | -7 | -6 | 2 | 33 | 62*
Cn1cc(C(=O)C(=O)N2CCCc3ccccc32)c2ccccc21 | -1 | -6 | 0 | -4 | 34*
COCCOc1cc2ncnc(N3CCC(C(=O)O)CC3)c2cc1OCCOC | -4 | -5 | -5 | 0 | 164*
CCC(C)(C(=O)NC1CCCCC1)N(C(=O)CC1NC(=O)NC1=O)c1c(C)n(C)n(-c2ccccc2)c1=O (stereo not given) | 0 | -9 | -3 | -2 | 34*
CCOC(=O)c1c(C)[nH]c(C)c1S(=O)(=O)N(C)CC(=O)Nc1cccc(F)c1 | 0 | -11 | -12 | -1 | 34*
CCNc1nc(OC)nc(SCC(N)=O)n1 | -1 | -3 | 1 | 0 | -9
O=C(NCC(=O)N1CCN(Cc2ccccc2)CC1)c1ccc(Cl)cc1 | -4 | 43 | -1 | -2 | 0
O=C(c1nc2ccc(Cl)cn2c1CN1CCC(CO)CC1)N1CCc2ccccc2C1 | -3 | -12 | -2 | 0 | 38*
Cc1ccccc1C1CCC2(CCC(=O)N2CC[C@@H](O)c2ccccc2)CC1 (stereo not given in full) | -1 | . | 7 | . | .
Cc1ccc(-c2cc(C(=O)NN=Cc3ccc(N(C)C)cc3)[nH]n2)cc1C | 0 | . | -4 | . | .
COc1ccc(NC(=O)c2cc(-c3ccco3)nc3ccccc23)cc1S(=O)(=O)N1CCOCC1 | -5 | -12 | -8 | -3 | -2
O=C(NNC1=NS(=O)(=O)c2ccccc21)c1ccc([N+](=O)[O-])cc1 | -1 | 18 | -2 | -2 | 3
CCCCNCc1cc(OCC)c(OCC(N)=O)cc1Br | -1 | -8 | -3 | -3 | 38*
Cc1onc(-c2c(Cl)cccc2Cl)c1C(O)c1ccccc1 (stereo not given) | -3 | -14 | 3 | . | 46*
O=C(Nc1ccc(Br)cc1)c1cnccn1 | -1 | 10 | 5 | -2 | -4
Cc1ccccc1N1CCN(C2CCCN(C(=O)c3csc(C(C)C)n3)C2)CC1 (stereo not given) | -6 | -4 | -3 | -1 | 54*
C=CCN1C(=O)[C@@H](CC(=O)N2CCC(c3ccccc3)CC2)[C@]2(C(=O)OCC)CCCCC/C=C/12 | 7 | . | 1 | . | .
SMILES | Tn7 DDE FP | Arr AP2 block | DDE Tn6 FP inh | CAL PDZ FP-1 | CAL PDZ FP-2
COCC(=O)N(Cc1ccccc1)c1ccccc1C(=O)Nc1cc(OC)ccc1OC | -1 | . | -5 | . | .
COC(=O)[C@]12C[C@H](CC(=O)NCCc3ccccc3OC)C(=O)N(Cc3cccc4ccccc34)C1=C[C@H](C(C)C)O[C@@H]2C1CC1 | -2 | . | 4 | . | .
Cc1ccc(Cl)cc1NS(=O)(=O)c1ccccc1 | 6 | -14 | 13 | 0 | .
Cc1cc2ccccc2n1CCNC(=O)c1ccccc1 | 0 | 26 | 15 | 0 | -4
O=C(O)c1cc(=O)c2c(Cl)cc(Cl)cc2[nH]1 | -8 | 0 | -3 | 0 | -3
COC(=O)[C@]12C[C@H](CC(=O)NCc3cccs3)C(=O)N(CCC3=CCCCC3)C1=C[C@H](C(C)(C)C)O[C@@H]2C | 4 | . | 7 | . | .
CC1CN(CCCCOc2ccc(Cl)c3ccccc23)CC(C)O1 (stereo not given) | -1 | -8 | -3 | 20 | 43*
O=C(COc1ccc([N+](=O)[O-])cc1Cl)N(C1CCCCC1)C1CCS(=O)(=O)C1 (stereo not given) | 7 | 9 | 0 | -2 | -1
O=C(OCc1cn(Cc2ccc(F)cc2)nn1)N1CCCC1 | -1 | . | -5 | . | .
Cc1ccc(C2CCC3(CCC(=O)N3CCOC(=O)Nc3ccc(Br)cc3)CC2)cc1 (stereo not given) | 1 | . | -9 | . | .
Cc1nn(-c2ccccc2)c(C)c1NC(=O)COC(=O)c1ccc(Cl)c(S(N)(=O)=O)c1 | -4 | -8 | 2 | 1 | 65*
CC(C)(C)c1ccc(S(=O)(=O)N2CCC(C(=O)N3CCN(C4CCCCC4)CC3)CC2)cc1 | 3 | . | 4 | . | .
COCCNc1cc(N)c([N+](=O)[O-])cc1[N+](=O)[O-] | -7 | -15 | -3 | 0 | 3
O=C(Nc1c(F)cc(F)cc1Br)c1cc(-c2ccccc2)on1 | 5 | 3 | -2 | -1 | 80*
COc1ccc(S[C@]2(C(=O)N3CCCC3)CC(=O)N(P(=O)(OC)OC)[C@@H]2c2ccc(OC)cc2)cc1 | 0 | . | -2 | . | .
Cc1cccc(CC(=O)NCC(=O)NCc2cc(=O)n(C)c(=O)n2C)c1 | 8 | -13 | -18 | -1 | 62*
CCC[C@H]1[C@@H](OC(=O)NCc2ccc(OC)c(OC)c2)CC[C@@]23CCCN2C(=O)CCC[C@@H]13 | -4 | . | -2 | . | .
O=C(Cn1cc([N+](=O)[O-])cn1)N1CCN(c2ccccc2)CC1 | -6 | 10 | 2 | -1 | 0
Cc1ccc2c(CC(=O)N3CCN(S(=O)(=O)c4ccc5c(c4)OCCO5)CC3)coc2c1 | 5 | -1 | 2 | 0 | 58*
Cc1cccc(C)c1NC(=S)NCc1ccccc1 | -3 | 36 | 3 | -3 | -4
O=S(=O)(c1cc(C(F)(F)F)ccc1Cl)N1CCN(c2ncnc3ccccc23)CC1 | -5 | 3 | 11 | -1 | 62*
CCN(CC)C(=O)COc1ccc(N(C)S(=O)(=O)c2ccc(NC(C)=O)cc2)cc1 | 6 | 5 | -6 | 0 | 71*

Bioassay records deposited in PubChem by several laboratories.
